In ChEMBL document CHEMBL1134766, “Synthesis of 2beta-acyl-3beta-(substituted naphthyl)-8-azabicyclo[3.2.1]octanes and their binding affinities at dopamine and serotonin transport sites” (J Med Chem, 2001):

Key:
[1] = molecular target: Monoamine transporters; serotonin & dopamine (Rattus norvegicus) (UniProt P31652+P23977); experiment: SERT/DAT (serotonin transporter/dopamine transporter) binding potency ratio; format: protein assay
[2] = molecular target: Sodium-dependent dopamine transporter (Rattus norvegicus, UniProt P23977); experiment: Inhibitory activity in displacing [125I]- RTI-55 binding to dopamine transporter in rat striatal membranes; format: cell membranes, Striatum, Membrane
Sodium-dependent dopamine transporter, sequence (P23977 whole entry): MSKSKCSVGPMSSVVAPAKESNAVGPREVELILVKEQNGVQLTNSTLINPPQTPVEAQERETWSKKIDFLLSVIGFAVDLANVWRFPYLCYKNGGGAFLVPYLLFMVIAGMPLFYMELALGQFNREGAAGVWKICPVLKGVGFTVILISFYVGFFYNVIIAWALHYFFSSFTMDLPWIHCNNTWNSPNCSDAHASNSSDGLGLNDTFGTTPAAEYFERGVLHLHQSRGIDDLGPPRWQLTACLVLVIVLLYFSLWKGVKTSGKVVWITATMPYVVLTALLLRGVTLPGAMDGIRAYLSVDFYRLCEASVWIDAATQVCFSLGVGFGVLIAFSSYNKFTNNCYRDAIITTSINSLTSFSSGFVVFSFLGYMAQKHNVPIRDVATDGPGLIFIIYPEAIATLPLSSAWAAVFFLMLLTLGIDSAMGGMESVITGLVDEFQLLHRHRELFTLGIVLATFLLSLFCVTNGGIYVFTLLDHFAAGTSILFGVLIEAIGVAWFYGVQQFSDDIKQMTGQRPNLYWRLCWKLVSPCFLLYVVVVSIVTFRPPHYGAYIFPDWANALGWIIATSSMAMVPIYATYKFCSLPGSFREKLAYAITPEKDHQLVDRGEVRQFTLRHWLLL
Outline: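 Nonspecific binding was defined with 1 µM WF-23. Curves were fitted by nonlinear regression, and IC50 is reported because binding at this transporter is multiphasic. Values are mean ± SEM of ≥3 experiments, each run in triplicate.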

[3] = molecular target: Norepinephrine transporter (Rattus norvegicus, UniProt Q9WTR4); experiment: Affinity for the displacement of [3H]paroxetine binding to norepinephrine transporter (NET) in rat frontal cortex membranes; format: cell membranes, Membrane
Norepinephrine transporter, sequence (Q9WTR4 whole entry): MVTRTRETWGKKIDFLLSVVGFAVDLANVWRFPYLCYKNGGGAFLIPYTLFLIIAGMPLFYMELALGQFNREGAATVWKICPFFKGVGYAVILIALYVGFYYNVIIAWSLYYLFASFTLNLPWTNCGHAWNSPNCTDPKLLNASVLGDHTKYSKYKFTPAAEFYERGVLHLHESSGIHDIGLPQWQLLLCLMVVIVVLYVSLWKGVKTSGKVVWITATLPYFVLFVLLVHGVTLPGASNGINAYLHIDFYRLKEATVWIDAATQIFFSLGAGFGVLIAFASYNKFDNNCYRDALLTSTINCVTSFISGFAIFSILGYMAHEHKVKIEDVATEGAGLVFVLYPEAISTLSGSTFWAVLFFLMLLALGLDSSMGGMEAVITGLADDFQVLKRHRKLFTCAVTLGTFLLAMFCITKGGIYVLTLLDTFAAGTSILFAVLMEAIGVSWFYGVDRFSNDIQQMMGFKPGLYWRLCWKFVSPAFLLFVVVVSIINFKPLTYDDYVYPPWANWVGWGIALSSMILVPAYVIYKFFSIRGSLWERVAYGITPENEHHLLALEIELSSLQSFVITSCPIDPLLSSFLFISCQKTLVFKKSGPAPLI

[4] = molecular target: Sodium-dependent serotonin transporter (Rattus norvegicus, UniProt P31652); experiment: Affinity for the displacement of [3H]paroxetine binding to serotonin transporter (SERT) in rat frontal cortex membranes; format: cell membranes, Membrane
Sodium-dependent serotonin transporter, sequence (P31652 whole entry): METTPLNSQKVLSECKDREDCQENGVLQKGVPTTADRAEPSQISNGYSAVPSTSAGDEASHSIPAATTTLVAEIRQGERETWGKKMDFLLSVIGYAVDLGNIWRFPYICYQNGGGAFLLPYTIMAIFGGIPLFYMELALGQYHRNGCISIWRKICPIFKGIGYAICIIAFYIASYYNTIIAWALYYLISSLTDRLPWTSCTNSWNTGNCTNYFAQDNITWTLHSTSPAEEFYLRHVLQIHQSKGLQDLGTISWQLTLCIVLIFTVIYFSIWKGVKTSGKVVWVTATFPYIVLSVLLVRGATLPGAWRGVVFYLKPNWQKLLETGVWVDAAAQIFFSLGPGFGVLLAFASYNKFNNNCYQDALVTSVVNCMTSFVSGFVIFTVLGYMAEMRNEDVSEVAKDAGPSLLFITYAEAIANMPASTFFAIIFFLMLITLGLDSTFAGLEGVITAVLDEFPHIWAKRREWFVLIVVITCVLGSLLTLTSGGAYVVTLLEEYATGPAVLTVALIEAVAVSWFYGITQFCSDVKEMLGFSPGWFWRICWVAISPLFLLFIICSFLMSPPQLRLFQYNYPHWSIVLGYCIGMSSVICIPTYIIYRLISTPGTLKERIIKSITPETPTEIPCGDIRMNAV
Outline: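 Displacement of 0.4 nM [3H]paroxetine in frontal cortex membranes (50 mg original wet weight) dissected from frozen Sprague-Dawley rat brains, using 7-10 analogue concentrations. Nonspecific binding was defined with 10 µM fluoxetine. Ki was obtained by nonlinear curve fitting and the Cheng-Prusoff equation. Values are mean ± SEM of ≥3 experiments, each in triplicate.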

Monoamine transporters; serotonin & dopamine (Rattus norvegicus), sequence (P23977 whole entry, looked up): as the sequence (P23977 whole entry) above
Monoamine transporters; serotonin & dopamine (Rattus norvegicus), sequence (P31652 whole entry, looked up): as the sequence (P31652 whole entry) above

Structure (SMILES) | Potency ratio [1] | IC50 [2] [nM] | Ki [3] [nM] | Ki [4] [nM]
CCC(=O)C1C(c2ccc3ccccc3c2)CC2CCC1N2C (stereo in doubt) [listing 1 of 2 here] | 0.15 | – | – | –
CCC(=O)C1C(c2ccc3ccccc3c2)CC2CCC1N2C (stereo in doubt) [listing 2 of 2 here] | – | 2.51 | 68 | 16.4
CC(=O)C1C(c2cccc3ccccc23)CC2CCC1N2C (stereo in doubt; form 2) [listing 1 of 2 here] | 0.4 | – | – | –
CCC(=O)C1C(c2cccc3ccccc23)CC2CCC1N2C (configuration not stated) | 0.3 | – | 49 | –
CC(=O)C1C(c2cccc3ccccc23)CC2CCC1N2C (stereo in doubt; form 1) [listing 1 of 2 here] | 0.45 | – | – | –
CCC(=O)C1C2CCC(CC1c1ccc3ccccc3c1)N2 (configuration not stated) | 0.13 | 0.03 | 2.05 | 0.23
CCC(=O)C1C(c2ccc3cc(CC)ccc3c2)CC2CCC1N2C (configuration not stated) | 0.4 | 0.15 | 27.7 | 0.38
CCC(=O)C1C(c2ccc3c([N+](=O)[O-])c(OC)ccc3c2)CC2CCC1N2C (configuration not stated) | 10 | 148 | – | 15
CCC(=O)C1C(c2ccc(C(C)C)c3ccccc23)CC2CCC1N2C (configuration not stated) | 2 | 225 | > 10000 | 136
CCC(=O)C1C(c2ccc3ccc(I)cc3c2)CC2CCC1N2C (configuration not stated) | 0.5 | 0.45 | – | 0.47
CCC(=O)C1C(c2ccc3ccccc3c2)CC2CCC1N2C (stereo in doubt; 8) | 0.3 | – | – | –
CCC(=O)C1C(c2ccc3c(I)c(OC)ccc3c2)CC2CCC1N2C (configuration not stated) | 0.6 | 1.31 | 781 | 2.27
CCC(=O)C1C(c2ccc3cc(I)ccc3c2)CC2CCC1N2C (configuration not stated) | 1 | 0.35 | – | 0.37
CCC(=O)C1C(c2ccc3c(C(C)=O)c(OC)ccc3c2)CC2CCC1N2C (configuration not stated) | 0.8 | 12.6 | 498 | 15.8
CCC(=O)C1C(c2ccc(C)c3ccccc23)CC2CCC1N2C (configuration not stated) | 3 | 25.1 | 163 | 8.99
CCC(=O)C1C(c2ccc(CC)c3ccccc23)CC2CCC1N2C (configuration not stated) | 0.7 | 75.1 | 4770 | 175
CC(=O)C1C(c2cccc3ccccc23)CC2CCC1N2C (stereo in doubt; form 1) [listing 2 of 2 here] | – | 97 | – | 217
CCC(=O)C1C(c2ccc3cc(OC)ccc3c2)CC2CCC1N2C (configuration not stated) | 0.05 | 0.13 | – | 2.24
CC(=O)C1C(c2ccc3ccccc3c2)CC2CCC1N2C (configuration not stated) | 1.2 | 1.27 | 4.9 | –
C=C(C)c1c(OC)ccc2cc(C3CC4CCC(C3C(=O)CC)N4C)ccc12 (configuration not stated) | 0.5 | 45 | 2330 | 88
CC(C)C(=O)C1C(c2ccc3ccccc3c2)CC2CCC1N2C (configuration not stated) | 0.12 | 0.25 | 37.6 | 2.08
CCC(=O)C1C(c2ccc3cc(C(C)C)ccc3c2)CC2CCC1N2C (configuration not stated) | 0.2 | 0.39 | – | 1.97
CCC(=O)C1C(c2ccc(C)cc2)CC2CCC1N2C (configuration not stated) | 0.06 | – | 65 | –
CC(=O)C1C(c2cccc3ccccc23)CC2CCC1N2C (stereo in doubt; form 2) [listing 2 of 2 here] | – | – | 165 | –
CCC(=O)C1C(c2ccc3c(CC)c(OC)ccc3c2)CC2CCC1N2C (configuration not stated) | 4.1 | 30.8 | 3360 | 7.55
